# Measured values taken from ChEMBL document CHEMBL1129597, “2-[2'-(Dimethylamino)ethyl]-1,2-dihydro- 3H-dibenz[de,h]isoquinoline-1,3-diones with substituents at positions 4, 8, 9, 10, and 11. Synthesis, antitumor activity, and quantitative structure-activity relationships” (J Med Chem, 1996).
# Key:
# [1] = test system: A549; test: Activity against A549 cancer cell line.; type: functional, cell-based; conditions: Homo sapiens
# [2] = test system: L1210; test: Antitumor activity against sensitive L1210 murine leukemia cell lines.; type: functional, cell-based; conditions: Mus musculus
# Method in brief: (§1)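 Murine L1210 leukemia cells, sensitive or MDR subline, in culture. Continuous drug exposure during MTT assay. Five concentrations per analogue, six determinations per concentration. The IC50 was derived.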
# [3] = test system: L1210; test: Antitumor activity against murine leukemia L1210 cell line.; type: functional, cell-based; conditions: Mus musculus; method in brief: as §1
# [4] = test system: MCF7; test: Antitumor activity against human mammary carcinoma mitoxantrone-resistant […] breast cell line.; type: functional, cell-based
# [5] = test system: MCF7; test: Antitumor activity against human mammary carcinoma doxorubicin-resistant […] breast cell line.; type: functional, cell-based
# [6] = test system: MCF7; test: Antitumor activity against human mammary carcinoma sensitive […] breast cell line.; type: functional, cell-based
# [7] = test system: OVCAR-3; test: Antitumor activity against human ovarian OVCAR-3 cell lines.; type: functional, cell-based
# Method in brief: (§2)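 Cultured human tumor cells (melanoma UACC375, ovarian OVCAR3) under continuous drug exposure. Growth was read by sulforhodamine or MTT assay. Five concentrations per analogue, six determinations per concentration. IC50 values were derived from these.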
# [8] = species on record: Rattus norvegicus; test: Cardiotoxicity measured by the ATP/protein ratio compared with untreated controls using neonatal rat heart myocyte assay.; type: functional; set-up: Cardiotoxicity: unit not given here
# Method in brief: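 Neonatal rat heart myocytes exposed to drug for 1 h. The ATP/protein ratio was measured versus untreated control myocytes. IC50 is the concentration reducing this ratio to 50% of control.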
# [9] = test system: WiDr; test: Activity against human colon carcinoma sensitive WiDr cell line.; type: functional, cell-based
# [10] = test system: WiDr; test: Activity against human colon carcinoma multi drug resistant (MDR)-WiDr cell line.; type: functional, cell-based
# [11] = test system: UACC-375; test: Antitumor activity against human melanoma UACC375 cell line.; type: functional, cell-based; method in brief: as §2
# [12] = The quotient of the IC50 in the myocytes divided by the mean IC50 in the three cell lines; type: functional
# Method in brief: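 Calculated index: the myocyte IC50 divided by the mean IC50 across three tumor lines (sensitive L1210, melanoma UACC375, ovarian OVCAR3).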
# [13] = species on record: Mus musculus; test: (§3) Percent increase in life span when given at a dose in P388 leukemia cells of mice; type: functional
# Method in brief: (§4)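 P388 leukemia in mice, standard NCI protocol: 10^6 leukemia cells given ip; compound given ip in equal doses on days 1, 5 and 9. Highest dose used was 10% below the LD10 for acute toxicity in that mouse species. %ILS = 100 × (treated life span − control life span)/control life span, reported at the highest nontoxic dose.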
# [14] = species on record: Mus musculus; test: Percent increase in life span when given at a dose in P388 leukemia cells of mice (Positive control for compound 44); type: functional; method in brief: as §4
# [15] = species on record: Mus musculus; test: Percent increase in life span when given at a dose in P388 leukemia cells of mice (Positive control for compounds 15,34 and amonafide); type: functional; method in brief: as §4
# [16] = as §3; type: functional; method in brief: as §4
SMILES,IC50 [1] [nM],IC50 [2] [nM],IC50 [3] [nM],IC50 [4] [nM],IC50 [5] [nM],IC50 [6] [nM],IC50 [7] [nM],IC50 [8] [nM],IC50 [9] [nM],IC50 [10] [nM],IC50 [11] [nM],Toxicity ratio [12],ILS [13] [%],Cardiotoxicity [8],ILS [14] [%],ILS [15] [%],ILS [16] [%]
CN(C)CCN1C(=O)c2cccc3cc4cccc(Cl)c4c(c23)C1=O,61,1780,617,120,710,340,9000,8230,390,1000,2060,1.9,–,–,–,–,–
O=C1c2c(O)ccc(O)c2C(=O)c2c(NCCNCCO)ccc(NCCNCCO)c21 [MITOXANTRONE],–,–,–,–,–,–,–,7740,–,–,–,368,200,–,–,–,–
CN(C)CCN1C(=O)c2cccc3cc(N)cc(c23)C1=O [AMONAFIDE],1100,–,–,1200,1800,1100,–,48400,1100,2200,–,30,88,–,–,–,–
COc1ccc2c3c4c(cccc4cc2c1)C(=O)N(CCN(C)C)C3=O,27,54,54,95,120,73,543,–,65,130,163,<10.3,–,< 2600,–,–,–
CNCCN1C(=O)c2cccc3cc4ccc(Cl)cc4c(c23)C1=O,31,5.8,14.6,42,50,49,102,1430,51,64,44,28,–,–,–,–,–
COc1cccc2c1C(=O)c1c(O)c3c(c(O)c1C2=O)C[C@@](O)(C(=O)CO)C[C@@H]3O[C@H]1C[C@H](N)[C@H](O)[C@H](C)O1 [DOXORUBICIN],–,–,–,–,–,–,–,10200,–,–,–,–,–,–,72,113,–
CN(C)CCN1C(=O)c2cccc3cc4cccc(O)c4c(c23)C1=O,40,189,189,80,200,81,1890,15400,100,270,540,18,–,–,–,–,–
CN(C)CCN1C(=O)c2cccc3cc4cc(Cl)ccc4c(c23)C1=O,9.9,7.7,7.7,68,71,49,231,1540,100,140,90,14,–,–,–,–,–
CN(C)CCN1C(=O)c2cccc3cc4c(O)cccc4c(c23)C1=O,60,108,67,120,230,83,216,2950,130,900,270,15,–,–,–,–,–
CN(C)CCN1C(=O)c2cccc3cc4ccc(F)cc4c(c23)C1=O,4.8,8.1,–,12,25,15,6.7,456,17,13,16,45.6,–,–,–,–,–
CC(=O)Nc1cccc2c3c4c(cccc4cc12)C(=O)N(CCN(C)C)C3=O,–,–,–,–,–,–,–,–,–,–,–,–,–,–,–,–,109
CN(C)CCN1C(=O)c2cccc3cc4ccc(O)cc4c(c23)C1=O,1.7,189,540,17,35,5.8,2130,> 27000,17,240,1220,>23,–,–,–,–,–
COc1cccc2c3c4c(cccc4cc12)C(=O)N(CCN(C)C)C3=O,4.8,13,18,5.4,67,120,52,806,9,30,52,21,–,–,–,–,–
